The data set relates to MS2 coat protein. As to the kind of experiment: apparent Kd, MS2 coat protein; higher = weaker binding; RNA-MaP array; FMN 200 µM where present. In outline:
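On Illumina sequencing-chip clusters, designs were transcribed by stalled E. coli RNA polymerase and titrated with SNAP-549-labelled MS2 coat protein (0.7 or 1.5 nM, doubling to 3 µM), without and then with constant ligand, in 100 mM Tris-HCl pH 7.5, 80 mM KCl, 4 mM MgCl2, BSA, DTT, yeast tRNA and Tween-20. Apparent Kd is the median of filtered per-cluster curve fits to green signal normalised to red-channel RNA signal and control-cluster median Fmax.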

[1] abbreviates: designed as: OFF switch for flavin mononucleotide, no ligand.
Where [2] appears, read: ligand present: flavin mononucleotide, designed as: OFF switch for flavin mononucleotide.
Setting [3] is: designed as: ON switch for flavin mononucleotide, no ligand.
Setting [4] is: ligand present: flavin mononucleotide, designed as: ON switch for flavin mononucleotide.

One may read the apparent Kd as the concentration giving half-maximal binding under the conditions of the assay. “AAUCAGUCAGGAUAUCGUUAAUUUAAUUGUUUGUUUUAGUUCGAGAAGGGACAUGAGGAUCACCCAUGUACUCA”: the “apparent Kd” value reads like this: under setting [1], 23.1 nM; under setting [2], 28.8 nM.
Consider “UGUCGGAGCAGAGGAUAUUACAUGAGGAUCACCCAUGUAUGAACCAAUAGCUGGAAACAGCAAUGUAAGAAGGCUGCUCCGACU”, for which the “apparent Kd” value was found to be 13 nM under setting [1] and 174 nM under setting [2].
Turning to “UUUUAGUAAGGAUAUGCGUAGAUCUCGGAAACGAGAUCUACGCAGAAGGUACAUGAGGAUCACCCAUGUAGAUU”, the “apparent Kd” value reads like this: under setting [1], 17.4 nM; under setting [2], 22.3 nM.
For “UGGGUCCCAGUCAGGAUAUCGUGCUUUUACAUGCACGAGAAGGGACAUGAGGAUCACCCAUGUCAAGGCGGUCA”, in that order: 102 nM and 330 nM.
In the same order, the values of “AGAAACCAAGGAUAUACAUGAGGAUCACCCAUGUUAGCGUGCAUGCCCUGCCUCAGCUGUAGAAGGUGGACGCC” are 25.9 nM and 28.8 nM.
As for “AAUAAACUCACAGGAUAUAGCAUAGGCCGCGUGAACUUACAGGCGACUAUGCUAGAAGGGUGACCACAUGAGGAUCACCCAUGU”, the “apparent Kd” value runs as follows: under setting [3], 851 nM; under setting [4], 141 nM.
Consider “UGUCGGAGCAGAGGAUAUUACAUGAGGAUCACCCAUGUAUGAACCAAUAGCUGGAAACAGCAAUGUUAGAAGGCUGCUCCGACA”, for which the “apparent Kd” value was determined as 5.23 nM under setting [1] and 6.86 nM under setting [2].
Turning to “AAGGAGUGAGGAUAUACAUGAGGAUCACCCAUGUUGAUGGAAACGUCAGAGAAAGAAGGUAGAAGGCACAAGAA”, the “apparent Kd” value under setting [1] is 56.7 nM and the “apparent Kd” value under setting [2] was 58.5 nM.
For “CUGCGUCGUGUUAGGAUAUCCAGCGGUGCGCGCCAGGAGAAGGAACAUGAGGAUCACCCAUGUAAACCGAUGGC”, the “apparent Kd” value by setting is: under setting [1], 12.4 nM; under setting [2], 13.4 nM.
“CGUGCACAUGUAGGAUAUGGUUAUCUAUGUCUAGUUACUAGACAUAGAUAACCAGAAGGACAUGAGGAUCACCCAUGUAGCACG”: the “apparent Kd” value runs as follows: under setting [1], 346 nM; under setting [2], 275 nM.
“AAUUGACACGUAGGAUAUCGCUCUAAUUAAACACGAGAAGGACGUACAUGAGGAUCACCCAUGUUAAAUGGUGUAGAUAAGUUG”: the “apparent Kd” value under setting [1] is 172 nM and the “apparent Kd” value under setting [2] worked out at 479 nM.
For the sequence “CCUGUCGCAUGAGGAUAUGGUCAGCUUUGCUGACCAGAAGGCAUGUCGAUAGACAUGAGGAUCACCCAUGUAGUAAAGACAGGA”, the “apparent Kd” value under setting [3] worked out at 831 nM and the “apparent Kd” value under setting [4] was 57.3 nM.
In the case of “AAAAAGUGAGGAUAUACAUGAGAAAAAAAAAUGUAAAAAAAACAUGAGGAUCACCCAUGUAGAAGGCACAAAAA”, the “apparent Kd” value reads like this: under setting [1], 49.7 nM; under setting [2], 82.7 nM.
Regarding “GCUGGACAUGAGGAUCACCCAUGUGAGGAUAUCGGCUGGUACGUGUUGGCUGGCAUCUCGAGAAGGCACAUAGU”, the “apparent Kd” value by setting is: under setting [1], 32.8 nM; under setting [2], 42.4 nM.
Consider “AACUCGUCAGGAUAUGCGCGCAGUUAAUACGCUUCGCAAUUGCAGAAGGGACAUGAGGAUCACCCAUGUAAAUA”, for which the “apparent Kd” value is, setting by setting: under setting [1], 32.1 nM; under setting [2], 33.1 nM.
Take “UGUCGGAGCAGAGGAUAUUACAUGAGGAUCACCCAUGUAUGAACCAAUAGCUGGAAACAGCAUUGUAAGAAGGCUGCUCCGACA”: the “apparent Kd” value amounted to 4.75 nM under setting [1] and 12.1 nM under setting [2].
For “AAUAUAGAGCUGGUCUCAUAAUAAACAUGAGGAUCACCCAUGUAGGAUAUCAGCACGAUAAGUGCUGAGAAGGACAUCCAGCUC”, in that order: 21.4 nM and 47 nM.
Regarding “UCGAUGUAAGAGAAGGAGGACUUCAUGAGGAUCACCCAUGUGUUAGUACUUAGGAUAUUUGACAACAUGAGGAUCACCCAUGUC”, the “apparent Kd” value under setting [3] worked out at 64.3 nM and the “apparent Kd” value under setting [4] was found to be 61.6 nM.
Regarding “UUAAAUCAUGUAGGAUAUGCAUGGCGAAGCUACGCAGAAGGACAUGAGGAUCACCCAUGUUCUAGCUACCGAGAACGGUGGCAA”, the “apparent Kd” value is 19.1 nM under setting [1] and 74.1 nM under setting [2].
Consider “UCAUUUAUUACAGGAUAUGUUAGAAUUCAGUUGUUUGGUUAUUACAUAUUAACAGAAGGGUAGAACAUGAGGAUCACCCAUGUA”, for which the “apparent Kd” value under setting [3] stood at 114 nM and the “apparent Kd” value under setting [4] was 81.5 nM.
“ACCAAUGCAGGAUAUACAUGAGGAUCACCCAUGUAUAACCUACAUAGAUGAUCAUCAUGUAGAAGGGCAAUGGA”: the “apparent Kd” value under setting [1] amounted to 13.1 nM and the “apparent Kd” value under setting [2] came to 12.1 nM.
Turning to “AUCAGCUCGUCAGGAUAUACGUCACUGCGUCAGCAGUGUGGUAAGAUCACAUGAGGAUCACCCAUGUAGAAGGGACGAGGUGAU”, the “apparent Kd” value reads like this: under setting [1], 14.9 nM; under setting [2], 265 nM.
In the same order, the values of “UUCUAACGAGGAUAUCGAUGGUGGAACAUGAGGAUCACCCAUGUAUGAGAUAUUGUAGUUCGAGAAGGCGUUCAGU” are 42.1 nM and 32.5 nM.
Consider “CUGUAGAGUUAGGAUAUCGGCGCGUGAGAAGUUUGAGAAGGGACCACAUGAGGAUCACCCAUGUGUCUUCACCU”, for which the “apparent Kd” value under setting [1] turned out to be 14.7 nM and the “apparent Kd” value under setting [2] stood at 15.7 nM.
As for “GCAGCAUAUGCAGGAUAUCAGCACGUGUAGUGCUGAGAAGGGCACAUGAGGAUCACCCAUGUGAUCAAUUAAUAUAUAUGCUGC”, the “apparent Kd” value under setting [1] was 6.36 nM and the “apparent Kd” value under setting [2] came to 16.4 nM.
Turning to “CGUCGAUACCAGAAGGACAUGAGGAUCACCCAUGUAGGAUAUGGGUGACCGGGAUGGCAGACAUGGUGCCCGGGCACAUGCGAC”, the “apparent Kd” value stood at 70 nM under setting [3] and 9.82 nM under setting [4].
In the case of “GUGCAUACGUGAGGAUAUGUAUUAGAUAGUGGUACAGAAGGCAUGUCAGAUGACAUGAGGAUCACCCAUGUUGGCAAAAUGCGC”, the “apparent Kd” value under setting [3] was determined as 47.5 nM and the “apparent Kd” value under setting [4] turned out to be 10.2 nM.
In the case of “UAUAUAUAGUAAGGAUAUGUAUAUAUUUUAUUAACAGAAGGUACUGACAUGAGGAUCACCCAUGUUUUAGUGUGGGCAUGUAGA”, the “apparent Kd” value reads like this: under setting [1], 76.7 nM; under setting [2], 100 nM.
Take “AAGUCAGCAGGAUAUGCGAUGUUGUGCUAGAUAGCGUGACCACAUGAGGAUCACCCAUGUAGAAGGGCUGGCUA”: the “apparent Kd” value under setting [1] is 30.9 nM and the “apparent Kd” value under setting [2] amounted to 20.2 nM.
For “CAGGUAGACUGAGGAUAUACAUGACUUAGUCUAUCUAGGUCAUAAACCACAUGAGGAUCACCCAUGUAGAAGGCAGUCUGCCUG”, the “apparent Kd” value came to 17 nM under setting [1] and 19.8 nM under setting [2].
On to “GACAUACGCGAUCCUUGGACAUGAGGAUCACCCAUGUACCGGAAGGAUAUCCUUCGCAAAAGCUAGGAGAAGGUUCGGUAGGUC”, for which the “apparent Kd” value is, setting by setting: under setting [1], 26.1 nM; under setting [2], 86.1 nM.
As to “CUUUGGAUGUCAGGAUAUUGAAUCAUGGAUGGUAUCUUACAGUCUUACAUGAGGAUCACCCAUGUCGAGAAGGGAUAUCAGCUC”, the “apparent Kd” value by setting is: under setting [1], 6.15 nM; under setting [2], 10.5 nM.
For the sequence “UUUGGUUGUGUAGGAUAUGUGUGGCGGGCUGGCACAGAAGGACAUGAGGAUCACCCAUGUGGUUUGGGUUGGGUGGUUGGCCCG”, the “apparent Kd” value was 943 nM under setting [1] and 771 nM under setting [2].
In the same order, the values of “UAAAAUUUAUGAUAUUAUGACAGUAGAAGGCUAUACAUGUUGAUACAUGAGGAUCACCCAUGUAUAGAGGAUAUAUACAUUUAU” are 845 nM and 832 nM.
In the case of “CAGUCUACAGGAUAUACAUGAGGAUCACCCAUGUGUAUUCACUUUCAGUAAUCCAUAUGUAGAAGGGUAGACUG”, the “apparent Kd” value is, setting by setting: under setting [1], 16.9 nM; under setting [2], 34.2 nM.
As to “CUGAGGUCAGGAUAUGCAUGGCGGGACUUGCGUCGUGGCGUGCAGAAGGGACAUGAGGAUCACCCAUGUGGAGU”, the “apparent Kd” value by setting is: under setting [1], 165 nM; under setting [2], 287 nM.
In the same order, the values of “AAAUUAAGAAGAGGAUAUUGACAUGAGGAUCACCCAUGUAUUUGGGAGUGUUUACUGAAUUCUUACGAGAAGGUUUACGAACUU” are 278 nM and 211 nM.
As for “AGUAAGAUGCAGAAGGUGUUAGCUAGAGCUACGACAUGAGGAUCACCCAUGUAAAACCGCCCGUACAAGGAUAUGCAUCUUACA”, the “apparent Kd” value is, setting by setting: under setting [3], 6.12 nM; under setting [4], 5.54 nM.
As to “GGACAUGUCGUUUACAUGAGGAUCACCCAUGUCGAUGGACAUGAGGAUAUCGAUCCGAAUCGGAUCGAGAAGGCAUGCAUGUCC”, the “apparent Kd” value runs as follows: under setting [3], 41.8 nM; under setting [4], 18.6 nM.
For “UUGGACGUCGUAGGAUAUGUAGGAUAUUCCUACAUGAGGAUCACCCAUGUUGACAUGGAAGCAGGACAGAAGGACGAUGUCCAU”, in that order: 578 nM and 14.3 nM.
As to “AAAAAAAAAACUCAGGAUAUAGAUUGUUGAACAUGAGGAUCACCCAUGUAGUGAAAAGCGAAAAACUAGAAGGGAGGAAAAAAAAA”, the “apparent Kd” value is, setting by setting: under setting [3], 82.5 nM; under setting [4], 46 nM.
As for “UAGAAGUCAGGAUAUCCAUGGCGGCACUUGCGUGGUGGCGUGGAGAAGGGACAUGAGGAUCACCCAUGUAAAGA”, the “apparent Kd” value runs as follows: under setting [1], 54.4 nM; under setting [2], 42 nM.
For “CUUUUGUGAGGAUAUCAGUAGUAAAAAAAUAAAAUUACUACUGAGAAGGCACAUGAGGAUCACCCAUGUCUUUC”, in that order: 122 nM and 76.8 nM.
Turning to “UCCAUCCCUGUGAGGAUAUCGUCCGUUUUUUGUUCCGAGAAGGCACAUGAGGAUCACCCAUGUUUUUUGUUUUU”, the “apparent Kd” value runs as follows: under setting [1], 29.4 nM; under setting [2], 58.8 nM.
As to “AAUCGAUCAACAGGAUAUGCGCAAUGAUCUGAACAUGAGGAUCACCCAUGUGCAGAAGGGUUGGUCAUCUUUUGGGACGAGACA”, the “apparent Kd” value came to 101 nM under setting [1] and 311 nM under setting [2].
In the case of “GGCAGCGGACAAGGAUAUAAGACGCAGACCAAAUUAGAAGGUGUCAUCUGGCAAUGCGAAAGCAGACAUGAGGAUCACCCAUGU”, the “apparent Kd” value under setting [3] turned out to be 68.8 nM and the “apparent Kd” value under setting [4] came out at 61.7 nM.
“GCAGCGUAUGUAGGAUAUCGGUCAGUUUCUGAUCGAGAAGGACAUGAGGAUCACCCAUGUAAAUUUCCGACUUUGUCGGGCUGC”: the “apparent Kd” value under setting [1] amounted to 7.04 nM and the “apparent Kd” value under setting [2] was 8.73 nM.
“AUUUAUUAGUAAGGAUAUACUAGCGAUUUGCUUGUAGAAGGUACAGUCUUAUGUAUAACAUGUUAACAUGAGGAUCACCCAUGU”: the “apparent Kd” value by setting is: under setting [3], 44.4 nM; under setting [4], 27.5 nM.

The values are drawn from the EternaBench riboswitch data.
